# Results as given in ChEMBL document CHEMBL1128448, “Synthesis and antifungal activity of new azole derivatives containing an N-acylmorpholine ring” (1995).
# Columns and labels:
# [1] = system: Candida parapsilosis; assay: Evaluation of In vitro antifungal activity against Candida parapsilosis C292 by broth macro dilution method; type: functional; conditions: Lodderomyces parapsilosis
# In short: (§1)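 Yeast MIC and MFC by broth macrodilution per NCCLS M27-P in RPMI-1640 buffered with 0.165 M MOPS. Fluconazole in sterile water, other drugs in DMSO. C. parapsilosis ATCC 22019 is the reference strain in each run. MIC is the lowest concentration with turbidity ≤ the 80% inhibition standard. For MFC, 0.04 mL from clear tubes is plated on Sabouraud agar; MFC is the lowest concentration giving ≤1 colony.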
# [2] = system: Kluyveromyces marxianus; assay: In vitro evaluation of minimum inhibitory concentration against Candida pseudotropicalis 13; type: functional; conditions: Kluyveromyces marxianus; read-out: MIC
# In short: (§2)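 Stocks are 800 μg/mL in 50% ethanol. Each plate gets 10 μL of inoculum at 10^5 cfu/mL. Incubation at 25 °C, 48 h for yeasts and 120 h for dermatophytes and molds. Organisms are ATCC strains or clinical isolates.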
# [3] = system: Candida tropicalis; assay: In vitro evaluation of minimum inhibitory concentration against Candida tropicalis 2.11; type: functional; conditions: Candida tropicalis; read-out: MIC; in short: as §2
# [4] = system: Aspergillus fumigatus; assay: In vitro evaluation of minimum inhibitory concentration against Aspergillus fumigatus 33; type: functional; conditions: Aspergillus fumigatus; read-out: MIC; in short: as §2
# [5] = system: Nakaseomyces glabratus; assay: In vitro evaluation of minimum inhibitory concentration against Torulopsis glabrata 78; type: functional; conditions: Nakaseomyces glabratus; read-out: MIC; in short: as §2
# [6] = system: Candida albicans; assay: Evaluation of In vitro antifungal activity against Candida albicans 76 by broth macro dilution method; type: functional; in short: as §1
# [7] = system: Microsporum canis; assay: In vitro evaluation of minimum inhibitory concentration against Microsporum canis 47; type: functional; conditions: Microsporum canis; read-out: MIC; in short: as §2
# [8] = system: Candida tropicalis; assay: Evaluation of In vitro antifungal activity against Candida tropicalis 2.11 by broth macro dilution method; type: functional; in short: as §1
# [9] = system: Candida parapsilosis; assay: Evaluation of In vitro antifungal activity against Candida parapsilosis ATCC 22019 by broth macro dilution method; type: functional; conditions: Lodderomyces parapsilosis; in short: as §1
# [10] = system: Candida parapsilosis; assay: Evaluation of In vitro antifungal activity against Candida parapsilosis 2.07 by broth macro dilution method; type: functional; conditions: Lodderomyces parapsilosis; in short: as §1
# [11] = system: Candida albicans; assay: Evaluation of In vitro antifungal activity against Candida albicans 406 by broth macro dilution method; type: functional; in short: as §1
# [12] = system: Aspergillus flavus; assay: In vitro evaluation of minimum inhibitory concentration against Aspergillus flavus 19; type: functional; conditions: Aspergillus flavus; read-out: MIC; in short: as §2
# [13] = system: Pichia kudriavzevii; assay: In vitro evaluation of minimum inhibitory concentration against Candida krusei 70; type: functional; conditions: Pichia kudriavzevii; read-out: MIC; in short: as §2
# [14] = system: Candida albicans; assay: Evaluation of In vitro antifungal activity against Candida albicans 60 by broth macro dilution method
# [15] = system: Candida parapsilosis; assay: Evaluation of In vitro antifungal activity against Candida parapsilosis ATCC 141095 by broth macro dilution method; type: functional; conditions: Lodderomyces parapsilosis; in short: as §1
# [16] = system: Aspergillus niger; assay: In vitro evaluation of minimum inhibitory concentration against Aspergillus niger 18; type: functional; conditions: Aspergillus niger; read-out: MIC; in short: as §2
# [17] = system: Meyerozyma guilliermondii; assay: Evaluation of In vitro antifungal activity against Candida guilliermondii 26 by broth macro dilution method; type: functional; in short: as §1
# [18] = system: Candida albicans; assay: Evaluation of In vitro antifungal activity against Candida albicans C56 by broth macro dilution method; type: functional; in short: as §1
# [19] = system: Pichia kudriavzevii; assay: Evaluation of In vitro antifungal activity against Candida krusei C64 by broth macro dilution method; type: functional; in short: as §1
# [20] = system: Candida tropicalis; assay: Evaluation of In vitro antifungal activity against Candida tropicalis 50 by broth macro dilution method; type: functional; in short: as §1
# [21] = system: Nakaseomyces glabratus; assay: Evaluation of In vitro antifungal activity against Torulopsis glabrata 78 by broth macro dilution method; type: functional; in short: as §1
# [22] = system: Candida albicans; assay: […] Evaluation of minimum inhibitory concentration against Candida albicans 406; type: functional; in short: as §2
# [23] = system: Trichophyton rubrum; assay: In vitro evaluation of minimum inhibitory concentration against Trichophyton rubrum 90; type: functional; conditions: Trichophyton rubrum; read-out: MIC; in short: as §2
# [24] = system: Candida albicans; assay: Evaluation of In vitro antifungal activity against Candida albicans 31 by broth macro dilution method; type: functional; in short: as §1
# [25] = system: Pichia kudriavzevii; assay: Evaluation of In vitro antifungal activity against Candida krusei 70 by broth macro dilution method; type: functional; in short: as §1
# [26] = system: Rhodotorula mucilaginosa; assay: In vitro evaluation of minimum inhibitory concentration against Rhodotorula rubra 16; type: functional; conditions: Rhodotorula mucilaginosa; read-out: MIC; in short: as §2
# [27] = system: Kluyveromyces marxianus; assay: Evaluation of In vitro antifungal activity against yeasts by broth macro dilution method; type: functional; in short: as §1
# [28] = system: Kluyveromyces marxianus; assay: Evaluation of In vitro antifungal activity against Candida pseudotropicalis ATCC 28838 by broth macro dilution method; type: functional; in short: as §1
# [29] = system: Trichophyton benhamiae; assay: In vitro evaluation of minimum inhibitory concentration against Trichophyton mentagrophytes 23; type: functional, Arthroderma benhamiae; conditions: Trichophyton benhamiae; read-out: MIC; in short: as §2
# [30] = system: Cryptococcus neoformans; assay: Evaluation of In vitro antifungal activity against Cryptococcus neoformans 87 by broth macro dilution method; type: functional; in short: as §1
# [31] = system: Candida albicans; assay: Evaluation of In vitro antifungal activity against Candida albicans C52 by broth macro dilution method; type: functional; in short: as §1
# [32] = system: Candida albicans; assay: In vitro evaluation of minimum inhibitory concentration against Candida albicans 76; type: functional; conditions: Candida albicans; read-out: MIC; in short: as §2
# [33] = system: Cryptococcus neoformans; assay: Evaluation of In vitro antifungal activity against Cryptococcus neoformans 74 by broth macro dilution method; type: functional; in short: as §1
# [34] = system: Candida parapsilosis; assay: Evaluation of In vitro antifungal activity against Candida parapsilosis C74 by broth macro dilution method; type: functional; conditions: Lodderomyces parapsilosis; in short: as §1
# [35] = system: Nannizzia gypsea; assay: In vitro evaluation of minimum inhibitory concentration against Microsporum gypseum 22; type: functional; conditions: Nannizzia gypsea; read-out: MIC; in short: as §2
# [36] = system: Candida albicans; assay: […] Evaluation of minimum inhibitory concentration against Candida albicans 60; type: functional; in short: as §2
# [37] = system: Meyerozyma guilliermondii; assay: In vitro evaluation of minimum inhibitory concentration against Candida guilliermondii 26; type: functional; conditions: Meyerozyma guilliermondii; read-out: MIC; in short: as §2
# [38] = system: Candida albicans; assay: Evaluation of In vitro antifungal activity against Candida albicans ATCC 10231 by broth macro dilution method; type: functional; in short: as §1
# [39] = system: Candida albicans; assay: Evaluation of In vitro antifungal activity against Candida albicans 2.01 by broth macro dilution method; type: functional; in short: as §1
# [40] = system: Candida albicans; assay: Evaluation of […] antifungal activity against Candida albicans 60 by broth macro dilution method; type: functional; in short: as §1
# [41] = system: Candida parapsilosis; assay: In vitro evaluation of minimum inhibitory concentration against Candida parapsilosis 61; type: functional; conditions: Lodderomyces parapsilosis; read-out: MIC; in short: as §2
smiles,measurement,setting,value
CC(=O)N1CCN(c2ccc(OC[C@H]3CO[C@](Cn4ccnc4)(c4ccc(Cl)cc4Cl)O3)cc2)CC1 [KETOCONAZOLE],MFC,[1],16 µg/mL
same,MIC,[1],0.125 µg/mL
same,MIC,[2],10 µg/mL
same,MIC,[3],2.5 µg/mL
same,MIC,[4],5 µg/mL
same,MIC,[5],1.25 µg/mL
same,MFC,[6],> 16 µg/mL
same,MIC,[6],< 0.031 µg/mL
same,MIC,[7],2.5 µg/mL
same,MFC,[8],8 µg/mL
same,MIC,[8],0.25 µg/mL
same,MFC,[9],4 µg/mL
same,MIC,[9],0.063 µg/mL
same,MFC,[10],> 16 µg/mL
same,MIC,[10],0.063 µg/mL
same,MFC,[11],> 16 µg/mL
same,MIC,[11],0.063 µg/mL
same,MIC,[12],2.5 µg/mL
same,MIC,[13],1.25 µg/mL
same,MFC,[14],> 16 µg/mL
same,MFC,[15],16 µg/mL
same,MIC,[15],0.5 µg/mL
same,MIC,[16],40 µg/mL
same,MFC,[17],4 µg/mL
same,MIC,[17],0.125 µg/mL
same,MFC,[18],> 16 µg/mL
same,MIC,[18],< 0.031 µg/mL
same,MFC,[19],8 µg/mL
same,MIC,[19],2 µg/mL
same,MFC,[20],> 16 µg/mL
same,MIC,[20],2 µg/mL
same,MFC,[21],> 16 µg/mL
same,MIC,[21],8 µg/mL
same,MIC,[22],< 0.03 µg/mL
same,MIC,[23],1.25 µg/mL
same,MFC,[24],> 16 µg/mL
same,MIC,[24],< 0.031 µg/mL
same,MFC,[25],4 µg/mL
same,MIC,[25],2 µg/mL
same,MIC,[26],0.07 µg/mL
same,MIC,[27],0.063 µg/mL
same,MFC,[28],> 16 µg/mL
same,MIC,[29],5 µg/mL
same,MFC,[30],16 µg/mL
same,MIC,[30],2 µg/mL
same,MFC,[31],> 16 µg/mL
same,MIC,[31],< 0.031 µg/mL
same,MIC,[32],0.15 µg/mL
same,MFC,[33],1 µg/mL
same,MIC,[33],< 0.031 µg/mL
same,MFC,[34],0.25 µg/mL
same,MIC,[34],0.063 µg/mL
same,MIC,[35],0.63 µg/mL
same,MIC,[36],< 0.03 µg/mL
same,MIC,[37],< 0.03 µg/mL
same,MFC,[38],> 16 µg/mL
same,MIC,[38],0.063 µg/mL
same,MFC,[39],> 16 µg/mL
same,MIC,[39],0.063 µg/mL
same,MIC,[40],< 0.031 µg/mL
same,MIC,[41],0.07 µg/mL
